Usually EC90 stands for the point of the concentration-response curve where the effect stands at 90%. Low values mean greater potency, high ones weaker potency. For orientation: EC50 means the concentration needed to bring the measured effect to its halfway point. Read a high EC50 as lower potency in that assay. For orientation: CC50 means the concentration at which the toxic effect on the cells reaches its halfway point. Low readings indicate greater toxicity to the cells, high ones lower toxicity to the cells.

We go through 13 compounds from ChEMBL document CHEMBL1141861, “Synthesis and in vitro anti-hepatitis B and C virus activities of ring-expanded ('fat') nucleobase analogues containing the imidazo[4,5-e][1,3]diazepine-4,8-dione ring system” (Bioorg Med Chem Lett, 2005).

Experiment [1] has as its system Huh-7. Description: Cytotoxicity against Huh7ET cell line containg HCV replicon at 10 uM assessed by measuring the beta-actin RNA level relative to control. Format: functional, Homo sapiens. In a few lines:
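Huh7 ET HCV replicon (luciferase reporter) cells treated at 10 µM in the same primary screen. Cellular β-actin RNA level is used to compute cytotoxicity, expressed as % of control.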
In general terms: In antiviral work, replicon cells carry a viral genome segment that copies itself.

Experiment [2] concerns Huh-7. The experiment is described as follows: Selectivity index (toxicity/antiviral activity). Format: functional. In a few lines:
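Huh7 ET HCV luciferase replicon cells, single 10 µM primary screen. Index is the ratio of β-actin RNA level (% control) to replicon-derived luciferase activity (% control).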

In the next experiment the test system is Hepatitis C virus. The experiment is described as follows: Antiviral activity against HCV in Huh7 ETcell line at 10 uM assessed by measuring HCV-RNA-derived LUC activity relative to control. Format: functional, Hepacivirus hominis. The procedure, abridged:
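Primary single-concentration screen (10 µM) in Huh7 ET cells carrying an HCV RNA replicon with a stable luciferase reporter. Replicon-derived luciferase activity serves as an indirect measure of HCV RNA and is expressed as % of control.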

In experiment [3] the test system is HepG2. The experiment is described as follows: Selectivity index (CC50/EC50) for inhibition of HBV replicative intermediate synthesis in human hepatoblastoma 2.2.15 cells. Format: functional. In a few lines: (§1)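 2.2.15 cells were dosed daily for nine days. CC50 is the neutral red uptake concentration causing a twofold reduction versus untreated cultures. EC50 is from blot hybridization of intracellular replicative intermediates or extracellular virion DNA, by linear regression. Index = CC50/EC50.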

The subject of experiment [4] is Hepatitis B virus. The experiment is described as follows: Inhibition of synthesis of extracellular virion DNA release in cultured human hepatoblastoma 2.2.15 cells. In kind it is functional, organism-based. The settings on record: HepG2 2.2.15. In a few lines: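 Confluent 2.2.15 cells were dosed daily for nine days. Culture medium was collected daily, and extracellular virion HBV DNA was assayed on days 0, 3, 6 and 9 by blot hybridization using ³²P-labelled HBV-specific probes. EC50 and EC90 (50%/90% inhibition) came from linear regression on all treated cultures, with SD taken from the regression standard error.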

Experiment [5] concerns Hepatitis B virus. Description: Inhibition of synthesis of intracellular HBV DNA replicative intermediates in cultured human hepatoblastoma 2.2.15 cells. Particulars: HepG2 2.2.15. In kind it is functional, organism-based. In a few lines:
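2.2.15 cells were dosed daily for nine days and lysed 24 h after day 9. Intracellular HBV DNA replicative intermediates were measured by Southern/dot blot hybridization with ³²P-labelled HBV probes. EC50 and EC90 came from linear regression on combined treated-culture data, with SD from the regression standard error.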

Experiment [6] concerns HepG2. Description: Cytotoxicity against human hepatoblastoma 2.2.15 cells. Format: functional. In a few lines:
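Confluent HBV-producing 2.2.15 cells received compound daily for nine days. Cytotoxicity was read by neutral red dye uptake. CC50 is the concentration giving a twofold drop in uptake from the mean of untreated cultures.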

In experiment [7] the test system is HepG2. The experiment is described as follows: Selectivity index (CC50/EC50) for inhibition of HBV virion DNA synthesis in human hepatoblastoma 2.2.15 cells. Format: functional. The procedure, abridged:
as §1

Consider `CCCCCCCCCCCCCCNc1nc(=O)c2c(nc(Br)n2Cc2ccc(OC)cc2)c(=O)[nH]1`, for which the Activity was found to be 34% in the experiment with Huh-7 [1] and 64% with Hepatitis C virus. The compound further had a Selectivity index in the experiment on Huh-7 [2] of 0.532.

Turning to `CCCCCCCCNc1nc(=O)c2c(nc(Br)n2Cc2ccc(OC)cc2)c(=O)[nH]1`, the Activity is given as 69% in the experiment with Huh-7 [1] and 32% in the experiment with Hepatitis C virus. This compound showed a Selectivity index in the experiment on Huh-7 [2] of 2.155.

On to `NC(=O)c1ncn([C@@H]2O[C@H](CO)[C@@H](O)[C@H]2O)n1` [RIBAVIRIN], for which the Activity in the experiment with Huh-7 [1] is recorded as 12%; in the experiment with Hepatitis C virus, 89%. For the same compound, the Selectivity index in the experiment on Huh-7 [2] is listed as 0.42.

Turning to `CCCCCCCCNc1nc(=O)c2c(nc(Br)n2COCc2ccccc2)c(=O)[nH]1`, the Activity with Huh-7 [1] amounted to 61%; in the experiment with Hepatitis C virus, 29%. In addition, in the experiment on Huh-7 [2], the Selectivity index was found to be 2.1.

Consider `CCCCCCCCCCCCCCCCNc1nc(=O)c2c(nc(Br)n2Cc2ccc(OC)cc2)c(=O)[nH]1`, for which the figures for the Activity with Huh-7 [1] and with Hepatitis C virus were 3% and 70%, respectively. This compound displayed a Selectivity index in the experiment with Huh-7 [2] of 0.043.

Take `CCCCCCCCCCNc1nc(=O)c2c(nc(Br)n2Cc2ccc(OC)cc2)c(=O)[nH]1`: the results for the Activity in the experiment with Huh-7 [1] and with Hepatitis C virus were 32% and 53%, respectively. The compound further returned a Selectivity index in the experiment on Huh-7 [2] of 0.604.

With `COc1ccc(Cn2c(Br)nc3c(=O)nc(NCc4ccccc4)[nH]c(=O)c32)cc1`, the Activity came out at 69% in the experiment on Huh-7 [1] and 55% with Hepatitis C virus. In addition, the Selectivity index in the experiment on Huh-7 [2] was found to be 1.255.

For the compound `Nc1ccn([C@@H]2CS[C@H](CO)O2)c(=O)n1` [LAMIVUDINE], the Selectivity index stood at 8602 with HepG2 [3] and 44979 with HepG2 [7]. Besides, the 90% effect concentration (EC90) in the experiment with Hepatitis B virus [4] was 0.151 µM; in the experiment on Hepatitis B virus [5], 0.648 µM. The compound also showed an EC50 in the experiment with Hepatitis B virus [5] of 0.251 µM. The same compound displayed a CC50 with HepG2 [6] of 2160 µM.

For `CCCCCCCCNc1nc(=O)c2c(nc(Br)n2Cc2ccccc2)c(=O)[nH]1`, the values for the Activity in the experiment on Huh-7 [1] and with Hepatitis C virus were 83% and 78%, respectively. For the same compound, the Selectivity index was found to be 1.06 in the experiment on Huh-7 [2], 34 with HepG2 [3] and 168 with HepG2 [7]. For the same compound, the concentration for a half-maximal effect (EC50) came out at 1.7 µM in the experiment on Hepatitis B virus [4] and 8.4 µM in the experiment on Hepatitis B virus [5]. For the same compound, the EC90 came out at 6.9 µM in the experiment with Hepatitis B virus [4] and 28 µM in the experiment on Hepatitis B virus [5]. Moreover, in the experiment on HepG2 [6], the midpoint of cytotoxicity, the CC50, lay at 286 µM.

Take `COc1ccc(Cn2c(Br)nc3c(=O)nc(N)[nH]c(=O)c32)cc1`: the figures for the Activity with Huh-7 [1] and in the experiment on Hepatitis C virus were 89% and 62%, respectively. Also, the Selectivity index in the experiment on Huh-7 [2] is listed as 1.435.

On to `CNc1nc(=O)c2c(nc(Br)n2Cc2ccc(OC)cc2)c(=O)[nH]1`, for which the Activity is on record as 48% in the experiment with Huh-7 [1] and 33% with Hepatitis C virus. The compound also registered a Selectivity index with Huh-7 [2] of 1.453.

On to `CCNc1nc(=O)c2c(nc(Br)n2Cc2ccc(OC)cc2)c(=O)[nH]1`, for which the results for the Activity in the experiment on Huh-7 [1] and in the experiment with Hepatitis C virus were 65% and 34%, respectively. Also, in the experiment on Huh-7 [2], the Selectivity index was determined as 1.912.

On to `CCCCCCCCCCCCNc1nc(=O)c2c(nc(Br)n2Cc2ccc(OC)cc2)c(=O)[nH]1`, for which the Activity with Huh-7 [1] and in the experiment on Hepatitis C virus was 47% each time. The same compound came in with a Selectivity index with Huh-7 [2] of 1.
